Reference: ChEMBL document CHEMBL4007461, “Synthesis, Antiviral Potency, in Vitro ADMET, and X-ray Structure of Potent CD4 Mimics as Entry Inhibitors That Target the Phe43 Cavity of HIV-1 gp120” (J Med Chem, 2017)
Values after ≈ are worked out from the molar mass of the structure shown. Active and inactive are the calls of the source. No cut-off for these calls is given here.

Columns and labels:
[1] = molecular target: Cytochrome P450 2C9 (Homo sapiens, UniProt P11712); assay: Inhibition of CYP2C9 in human liver microsomes using tolbutamide as substrate after 60 mins in presence of NADPH by LC-MS/MS analysis; type: ADME
[2] = (§1) Cytotoxicity against human TZM-bl cells incubated for 3 days by XTT assay; type: cell-based; settings: TZM-bl cells
Outline: (§2)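 TZM-bl cells, 1 x 10^4/well, cultured overnight at 37 °C. Compounds added at graded concentrations for three days.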

[3] = molecular target: Cytochrome P450 3A4 (Homo sapiens, UniProt P08684); assay: Inhibition of CYP3A4 in human liver microsomes using midazolam as substrate after 5 mins in presence of NADPH by LC-MS/MS analysis; type: ADME
[4] = (§3) Cytotoxicity against human MT2 cells incubated for 4 days by XTT assay; type: cell-based; settings: MT2 cells
Outline: (§4)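 Run alongside the MT-2 multicycle infection assay. Compound at graded concentrations mixed with an equal volume of MT-2 cells (10^5 cells/ml). Medium replaced next day and culture continued four days.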

[5] = test system: Human immunodeficiency virus 1; assay: Antiviral activity against ENV pseudotyped CCR5-tropic HIV1 subtype C 225925-2, clone 22; type: functional; settings: Human immunodeficiency virus 1, subtype C 225925-2, clone 22
Outline: (§5)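 Env-pseudotyped viruses made by co-transfecting HEK293T cells with an Env-deleted pSG3 backbone (8 µg) and an Env-expression plasmid (8 µg). Supernatants were harvested 2 days after transfection, filtered, titered and stored at −80 °C. They were used for single-cycle infection, and IC50 was taken from percent inhibition.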

[6] = molecular target: Cytochrome P450 2D6 (Homo sapiens, UniProt P10635); assay: Inhibition of CYP2D6 in human liver microsomes using dextromethorphan as substrate after 5 mins in presence of NADPH by LC-MS/MS analysis; type: ADME
[7] = test system: Human immunodeficiency virus 1; assay: Antiviral activity against ENV pseudotyped CCR5-tropic HIV1 subtype D QD435.100M.ENV.B5; type: functional; settings: Human immunodeficiency virus 1, subtype D QD435.100M.ENV.B5; outline: as §5
[8] = test system: Human immunodeficiency virus 1; assay: Antiviral activity against ENV pseudotyped CCR5-tropic HIV1 subtype D QA013.70I.ENV.M12; type: functional; settings: Human immunodeficiency virus 1, subtype D QA013.70I.ENV.M12; outline: as §5
[9] = Unbound fraction in human plasma at 5 uM by LC-MS/MS based equilibrium dialysis; type: ADME, cell-free
[10] = Inhibition of HIV1 HXB2 gp120-mediated cell to cell fusion using human MAGI-CCR5 cells as indicator cells and Env/Tat-expressing HL2/3 cells as effector cells preincubated with MAGI-CCR5 cells for 1 hr followed by HL2/3 cells addition by beta-galactosidase reporter gene assay; settings: Human immunodeficiency virus 1, HXB2
[11] = Apparent permeability from apical to basolateral side in human Caco2 cells at 10 uM at pH 7.4 by LC-MS/MS analysis; type: ADME, cell-based; settings: Caco-2, pH 7.4
Outline: (§6)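 Caco-2 cells, passage 40-60, seeded on Transwell inserts at 1 x 10^5 cells/cm2 and grown 20 days in DMEM. Monolayers equilibrated 40 min in HBSS. Donor: compound at 10 µM final, 1% DMSO, in HBSS pH 7.4 with lucifer yellow as integrity marker. Sampled at 120 min, A-B and B-A, in duplicate, by LC-MS/MS. Papp = (dQ/dt)/(C0 × A); efflux ratio = Papp(B-A)/Papp(A-B).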

[12] = Apparent permeability from basolateral to apical side in human Caco2 cells at 10 uM at pH 7.4 by LC-MS/MS analysis; type: ADME, cell-based; settings: Caco-2, pH 7.4; outline: as §6
[13] = Inhibition of HIV1 reverse transcriptase by colorimetric assay; design: species or system Human immunodeficiency virus 1
Outline: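 HIV-1 reverse transcriptase activity measured with a commercial colorimetric reverse transcriptase kit, following the maker's instructions.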

[14] = molecular target: Cytochrome P450 2C19 (Homo sapiens, UniProt P33261); assay: Inhibition of CYP2C19 in human liver microsomes using mephenytoin as substrate after 60 mins in presence of NADPH by LC-MS/MS analysis; type: ADME
[15] = molecular target: Voltage-gated inwardly rectifying potassium channel KCNH2 (Homo sapiens, UniProt Q12809); assay: Inhibition of human ERG expressed in CHO cells by patch clamp electrophysiology assay; type: cell-based
[16] = Metabolic stability in human liver microsomes assessed as compound remaining at 45 mins in presence of NADPH by LC-MS/MS analysis; type: ADME, microsome; settings: read-out: Stability
[17] = Intrinsic clearance in human liver microsomes assessed per mg protein in presence of NADPH by LC-MS/MS analysis; type: ADME, microsome; settings: read-out: CLH
[18] = Aqueous solubility of the compound at 1 to 100 uM in PBS at pH 7.4 after 2 hrs by turbidimetric analysis; type: physicochemical
Outline: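 DMSO stocks diluted 1:100 into phosphate-buffered saline pH 7.4, giving 1, 3, 10, 30 and 100 µM final in 1% DMSO. Seven replicate wells per concentration, incubated 2 h at 37 °C, absorbance read at 620 nm. Solubility taken as the concentration giving absorbance above the 1% DMSO vehicle.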

[19] = Inhibition of CYP1A in human liver microsomes using ethoxyresorufin as substrate after 5 mins in presence of NADPH by LC-MS/MS analysis
[20] = test system: TZM; assay: as §1; type: cell-based; settings: tzm, 72 h; outline: as §2
[21] = test system: MT2; assay: as §3; type: cell-based; settings: mt2, 96 h, 96 h; outline: as §4
[22] = test system: Human immunodeficiency virus 1; assay: Antiviral activity against HIV1 3B infected in human MT2 cells assessed as inhibition of p24 antigen production pretreated with virus for 30 mins followed by 4 days incubation with cells by sandwich ELISA based multicycle infection assay; type: functional, cell-based
Outline: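 MT-2 cells were infected with HIV-1 IIIB at 100 TCID50 and preincubated 30 min with graded compound concentrations. Medium was replaced next day. Supernatants were collected 4 days post-infection, lysed with equal volume 5% Triton X-100, and p24 was measured by sandwich ELISA. IC50 came from percent inhibition of p24.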

[23] = test system: Human immunodeficiency virus 1; assay: Antiviral activity against X4 tropic HIV1 HXB2 infected in human TZM-bl cells pretreated with virus for 30 mins followed by 3 days incubation with cells by luciferase reporter gene based single cycle infection assay; type: functional, cell-based
Outline: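 TZM-bl cells (1 x 10^4/well) were cultured overnight at 37 °C. HXB2-Env pseudovirus was preincubated 30 min with graded compound concentrations, then added to the cells for 3 days. Cells were washed and lysed, and luciferase was read. IC50 came from percent inhibition.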

[24] = test system: Human immunodeficiency virus 1; assay: Antiviral activity against HIV1 HXB2 pseudovirus infected in human TZM-bl cells assessed as inhibition of viral entry treated 1 hr post infection measured after 48 hrs by luciferase reporter gene assay; type: functional, cell-based
Outline: (§7)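 TZM-bl cells, 1 x 10^4/well, cultured overnight at 37 °C, then infected with HXB2 Env pseudovirus. Plates spun 30 min at 2090 g at 4 °C, then held 90 min at 37 °C. Unbound virus washed off with PBS and fresh medium added. Compounds given at 10-15 times their IC50 at set times after infection. Cells lysed at 48 h and luciferase read. Two independent experiments, each in triplicate.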

[25] = test system: Human immunodeficiency virus 1; assay: Antiviral activity against HIV1 HXB2 pseudovirus infected in human TZM-bl cells assessed as inhibition of viral entry treated 2 to 4 hrs post infection measured after 48 hrs by luciferase reporter gene assay; type: functional, cell-based; outline: as §7

Chain of Cytochrome P450 3A4 (P08684 whole entry): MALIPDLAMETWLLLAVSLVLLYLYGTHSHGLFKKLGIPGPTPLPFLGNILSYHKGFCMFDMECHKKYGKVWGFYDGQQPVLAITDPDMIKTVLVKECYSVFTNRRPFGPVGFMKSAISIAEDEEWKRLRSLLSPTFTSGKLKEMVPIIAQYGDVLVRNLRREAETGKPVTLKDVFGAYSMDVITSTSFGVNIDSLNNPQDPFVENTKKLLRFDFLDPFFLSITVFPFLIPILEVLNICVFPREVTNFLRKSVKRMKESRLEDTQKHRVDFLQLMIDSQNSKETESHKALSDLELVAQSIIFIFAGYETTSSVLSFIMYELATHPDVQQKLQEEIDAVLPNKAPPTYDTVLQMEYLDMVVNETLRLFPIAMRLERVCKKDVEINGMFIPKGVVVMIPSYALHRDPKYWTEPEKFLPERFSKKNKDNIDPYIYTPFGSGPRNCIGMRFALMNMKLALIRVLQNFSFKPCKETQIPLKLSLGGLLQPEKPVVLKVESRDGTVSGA
Chain of Voltage-gated inwardly rectifying potassium channel KCNH2 (Q12809 whole entry): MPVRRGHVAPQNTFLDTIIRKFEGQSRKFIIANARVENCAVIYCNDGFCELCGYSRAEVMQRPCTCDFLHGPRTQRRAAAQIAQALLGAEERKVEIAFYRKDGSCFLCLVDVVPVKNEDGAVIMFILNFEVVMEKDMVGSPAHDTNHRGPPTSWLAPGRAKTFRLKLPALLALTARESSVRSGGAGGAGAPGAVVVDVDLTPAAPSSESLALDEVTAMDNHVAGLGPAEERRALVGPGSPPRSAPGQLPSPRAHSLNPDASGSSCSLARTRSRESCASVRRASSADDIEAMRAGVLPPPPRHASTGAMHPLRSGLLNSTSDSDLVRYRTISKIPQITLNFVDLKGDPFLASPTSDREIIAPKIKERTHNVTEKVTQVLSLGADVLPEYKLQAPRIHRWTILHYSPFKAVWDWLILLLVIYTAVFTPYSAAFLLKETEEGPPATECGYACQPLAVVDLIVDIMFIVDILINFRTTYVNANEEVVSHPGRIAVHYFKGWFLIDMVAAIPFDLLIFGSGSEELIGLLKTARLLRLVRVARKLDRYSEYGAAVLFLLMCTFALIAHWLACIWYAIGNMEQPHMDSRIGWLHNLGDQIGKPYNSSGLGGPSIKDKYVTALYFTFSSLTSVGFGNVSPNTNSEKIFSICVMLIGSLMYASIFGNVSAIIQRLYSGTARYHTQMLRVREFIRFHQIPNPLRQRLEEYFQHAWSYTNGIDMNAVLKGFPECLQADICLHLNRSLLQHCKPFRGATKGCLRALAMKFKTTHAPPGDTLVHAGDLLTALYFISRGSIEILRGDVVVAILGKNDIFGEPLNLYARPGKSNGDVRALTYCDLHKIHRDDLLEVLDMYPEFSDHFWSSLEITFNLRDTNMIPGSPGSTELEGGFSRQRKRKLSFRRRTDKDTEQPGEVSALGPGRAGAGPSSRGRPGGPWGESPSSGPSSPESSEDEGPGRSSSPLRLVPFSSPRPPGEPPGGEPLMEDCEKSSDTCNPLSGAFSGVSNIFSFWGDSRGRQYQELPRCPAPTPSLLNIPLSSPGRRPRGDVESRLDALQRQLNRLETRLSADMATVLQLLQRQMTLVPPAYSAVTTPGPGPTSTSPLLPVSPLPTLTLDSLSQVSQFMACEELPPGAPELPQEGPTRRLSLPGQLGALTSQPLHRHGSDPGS
Chain of Cytochrome P450 2C19 (P33261 whole entry): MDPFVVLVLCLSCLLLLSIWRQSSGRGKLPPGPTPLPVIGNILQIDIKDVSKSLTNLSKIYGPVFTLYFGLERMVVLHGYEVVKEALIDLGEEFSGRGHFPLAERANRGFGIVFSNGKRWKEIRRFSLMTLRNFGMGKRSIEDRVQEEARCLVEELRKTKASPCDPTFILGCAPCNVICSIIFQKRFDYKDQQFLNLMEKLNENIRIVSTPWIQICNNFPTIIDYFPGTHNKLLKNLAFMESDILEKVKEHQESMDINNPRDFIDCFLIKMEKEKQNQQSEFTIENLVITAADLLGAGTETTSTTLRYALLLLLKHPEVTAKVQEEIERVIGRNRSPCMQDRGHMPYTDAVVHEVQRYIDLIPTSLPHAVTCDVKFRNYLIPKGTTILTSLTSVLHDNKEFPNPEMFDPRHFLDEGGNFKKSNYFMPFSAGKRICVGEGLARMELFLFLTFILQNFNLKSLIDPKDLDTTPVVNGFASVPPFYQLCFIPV
Chain of Cytochrome P450 2D6 (P10635 whole entry): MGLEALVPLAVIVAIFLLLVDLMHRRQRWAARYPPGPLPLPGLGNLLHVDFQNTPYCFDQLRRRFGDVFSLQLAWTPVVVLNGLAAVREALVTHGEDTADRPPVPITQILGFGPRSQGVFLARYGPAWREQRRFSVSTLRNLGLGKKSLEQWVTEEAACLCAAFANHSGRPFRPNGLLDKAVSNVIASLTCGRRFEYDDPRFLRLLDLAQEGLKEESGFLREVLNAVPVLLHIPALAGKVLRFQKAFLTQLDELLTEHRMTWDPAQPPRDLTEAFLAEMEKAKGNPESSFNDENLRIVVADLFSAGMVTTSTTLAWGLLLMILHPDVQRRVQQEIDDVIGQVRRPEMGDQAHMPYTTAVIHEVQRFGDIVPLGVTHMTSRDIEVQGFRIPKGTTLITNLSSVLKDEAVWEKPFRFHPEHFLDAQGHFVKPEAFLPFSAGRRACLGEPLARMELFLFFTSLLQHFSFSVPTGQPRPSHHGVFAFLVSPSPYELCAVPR
Chain of Cytochrome P450 2C9 (P11712 whole entry): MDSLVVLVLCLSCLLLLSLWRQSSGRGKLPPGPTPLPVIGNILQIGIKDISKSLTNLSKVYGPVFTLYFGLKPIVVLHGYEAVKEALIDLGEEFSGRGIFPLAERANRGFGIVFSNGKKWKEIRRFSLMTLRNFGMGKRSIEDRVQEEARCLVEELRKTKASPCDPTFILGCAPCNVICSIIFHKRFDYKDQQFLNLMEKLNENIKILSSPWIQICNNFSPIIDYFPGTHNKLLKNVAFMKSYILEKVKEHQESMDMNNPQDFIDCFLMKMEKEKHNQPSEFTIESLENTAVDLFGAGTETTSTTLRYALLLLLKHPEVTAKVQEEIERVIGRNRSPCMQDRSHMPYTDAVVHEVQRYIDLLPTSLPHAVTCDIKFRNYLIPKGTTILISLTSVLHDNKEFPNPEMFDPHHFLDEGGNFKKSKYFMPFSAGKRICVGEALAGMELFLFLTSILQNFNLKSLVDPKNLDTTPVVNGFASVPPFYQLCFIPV

`Cc1nc(C(NC(=O)c2ccc(-c3ccc(Cl)cc3)[nH]2)C2CCCCN2)sc1CO` (stereo not given) showed an IC50 [1] greater than 25 µM, a CC50 at 72 h [2] of 23.6 µM and an IC50 [3] greater than 25 µM. The CC50 at 96 h [4] was 24.8 µM, the IC50 [5] was 1.1 µM and the IC50 [6] was greater than 25 µM. The IC50 [7] was 1.4 µM, the IC50 [8] was 0.79 µM and the fraction unbound at 5 µM [9] was 0.114. For the same molecule, the IC50 [10] was 6.1 µM, the Papp A→B at 10 µM [11] was 2.31 ×10⁻⁶ cm/s and the Papp B→A at 10 µM [12] was 31.3 ×10⁻⁶ cm/s. For the same molecule, the IC50 [13] was 47 µM, the IC50 [14] was greater than 25 µM and the IC50 [15] was 3.8 µM. It also gave a remaining at […] [16] of 84%, a microsomal CLint [17] of less than 10 µL/min/mg and a solubility kinetic at 2 h [18] of 65 µM (≈ 28.9 µg/mL). It also gave an IC50 [19] greater than 25 µM.

Molecule `CC1(C)CC(NC(=O)C(=O)Nc2ccc(Cl)cc2)CC(C)(C)N1` has an IC50 [10] of 2.9 µM and an IC50 [13] greater than 300 µM.

Molecule `CNCCC(NC(=O)c1ccc(-c2ccc(F)c(Cl)c2)[nH]1)c1nc(C)c(CO)s1` (stereo in doubt; 65B) has a CC50 [20] of 22.3 µM, a CC50 [21] of 24.2 µM and an IC50 [22] of 5.7 µM. It also gave an IC50 [23] of 4.6 µM.

Work on `Cc1nc(C(CCN)NC(=O)c2ccc(-c3ccc(F)c(Cl)c3)[nH]2)sc1CO` (stereo in doubt; 62B) yielded a CC50 [20] of 24.5 µM, a CC50 [21] of 24.9 µM and an IC50 [22] of 9.3 µM. It also gave an IC50 [23] of 8 µM.

In the case of `COc1ccnc2[nH]cc(C(=O)C(=O)N3CCN(C(=O)c4ccccc4)C[C@H]3C)c12`, the inhibition [24] is reported as “Active” and the inhibition [25] is reported as “inactive”.

Molecule `CNCCC(NC(=O)c1ccc(-c2ccc(F)c(C)c2)[nH]1)c1nc(C)c(CO)s1` (stereo in doubt; 66B) has a CC50 [20] of 36.4 µM, a CC50 [21] of 25.3 µM and an IC50 [22] of 5 µM. The IC50 [23] was 4.9 µM.
